Screening data: PubChem, The Scripps Research Institute Molecular Screening Center
Hits are enriched below; roughly 1.4% of the tested compounds scored in any of these assays.
PAD4 inh – inhibitors of human PAD4 | Q9UM07 | recombinant PAD4, RCA probe fluorescence polarization | inhibition, % at 6.36 µM | 0.41% of 330,000 active | AID 485272;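 active means percent inhibition above a cutoff equal to the mean of all tested compounds plus 3 SD, cut at about 15% in these data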;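 further: 0% = PAD4 with RCA probe and DMSO and 100% = probe without PAD4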
GSTO1 inh – blocks human GSTO1 in RBBP9 counter-screen. P78417. recombinant GSTO1, activity-based probe fluorescence polarization. inhibition, % at 5.96 µM. 1.1% of 300,000 active. AID 1974;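 active means inhibition above the campaign mean inhibition plus 3 SD, cut at about 35% in these data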;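 further: 0% = GSTO1-1 with DMSO and 100% = wells lacking GSTO1-1 enzyme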
Target sequence (P78417 whole entry, looked up): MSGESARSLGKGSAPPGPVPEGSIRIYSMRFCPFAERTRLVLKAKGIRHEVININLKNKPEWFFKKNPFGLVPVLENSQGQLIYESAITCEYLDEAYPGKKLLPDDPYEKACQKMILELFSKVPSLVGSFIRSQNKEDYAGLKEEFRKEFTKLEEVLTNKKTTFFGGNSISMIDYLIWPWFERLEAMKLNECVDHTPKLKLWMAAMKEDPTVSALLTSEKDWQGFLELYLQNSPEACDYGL
TDP2 inh – TDP2 (human) inhibition, absorbance primary screen; inhibition, % at 12.8 µM; recombinant TDP2, T5PNP hydrolysis, p-nitrophenol absorbance 415 nm; 0.34% of 370,000 active; O95551;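 active means inhibition above the mean of all tested compounds plus 3 SD, set per campaign, cut at about 25% in these data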;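 further: 0% = DMSO with enzyme and 100% = buffer with substrate but no TDP2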
Target sequence (O95551 whole entry, looked up): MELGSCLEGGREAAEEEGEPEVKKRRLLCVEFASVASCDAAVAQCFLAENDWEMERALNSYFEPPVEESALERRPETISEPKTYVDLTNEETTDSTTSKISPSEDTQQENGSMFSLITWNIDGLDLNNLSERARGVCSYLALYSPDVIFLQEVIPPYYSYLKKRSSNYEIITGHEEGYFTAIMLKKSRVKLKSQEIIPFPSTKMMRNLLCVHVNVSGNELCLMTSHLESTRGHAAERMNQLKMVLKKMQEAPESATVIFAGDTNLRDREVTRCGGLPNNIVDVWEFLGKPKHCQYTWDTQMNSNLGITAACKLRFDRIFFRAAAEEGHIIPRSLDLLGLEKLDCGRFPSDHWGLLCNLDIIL
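System – recombinant human TDP2 · Amount – 120 nM TDP2 per well · Buffer or medium – Mg2+-containing Tris-HCl buffer, pH 7.5 · Reagent – T5PNP substrate, 5 mM · Dosing – 12.8 µM single point, 1% DMSO · Incubation – 2 h at 37 °C · Measured by – epi absorbance · Read-out basis – percent inhibition · Benchmarks – high control without enzyme, low control DMSO plus TDP2 · Repeats – singlicate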
Fh CTSL1 inh – counter-screen for PFM18AAP inhibitors: inhibitors of F. hepatica cathepsin L1; inhibition, % at 5.96 µM; 0.49% of 300,000 active; recombinant F. hepatica cathepsin L1, Z-Leu-Arg-MCA fluorescence;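 active means inhibition above the mean of all tested compounds plus 3 SD, set per screening campaign, cut at about 17% in these data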;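 further: 0% = plate median of test compound wells and 100% = 1 µM Z-Phe-Ala-diazomethylketone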
GSTO1 inh conf – confirmation of human GSTO1 inhibitors; recombinant GSTO1, probe fluorescence polarization; shares compounds with GSTO1 inh; AID 2176; 54% of 2,400 active; inhibition, % at 5.96 µM;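 active means inhibition above the primary screen's cutoff, its mean inhibition plus 3 SD, cut at about 35% in these data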;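 further: loss of polarization as inhibitors block binding of rhodamine sulfonate ester activity probe; 0% = GSTO1 with DMSO and 100% = wells lacking GSTO1 enzyme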
GSTO1 ABPP inh – blocks recombinant human glutathione S-transferase omega 1; shares compounds with GSTO1 inh; recombinant GSTO1, gel ABPP SE-Rh probe fluorescence; inhibition, % at 1 µM; 30% of 130 active; AID 463110;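 active means inhibition of the enzyme GSTO1 above about 75%, limit read from the data; inactive means inhibition below that limit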
PAD4 confirm – PAD4 (human) inhibition, confirmed | shares compounds with PAD4 inh | recombinant PAD4, RCA probe fluorescence polarization | inhibition, % at 6.36 µM | 28% of 1,200 active;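 active means mean inhibition across replicates above the hit cutoff set by the earlier primary screen, cut at about 15% in these data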;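 further: inhibitors block active-site labeling by the probe so polarization falls; 0% = PAD4 with probe and DMSO and 100% = probe without PAD4 enzyme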
Active calls of the source: *; / = no result given.

SMILES	PAD4 inh	GSTO1 inh	TDP2 inh	Fh CTSL1 inh	GSTO1 inh conf	others
COC(=O)c1ccc2c(c1)C(=O)/C(=C/c1ccc(O)cc1)O2	-4.5	-27.3	5.4	2.1	/
O=C(O)CCNc1cc(N2CCN(C(=O)c3ccco3)CC2)c2noc3c2c1C(=O)c1ccccc1-3	20.7*	63.3*	38.0*	22.3*	74.8*	PAD4 confirm=-46.2
O=c1[nH]nc(CNc2ccc(O)cc2)c2ccccc12	55.2*	82.1*	9.5	-8.4	-2.0	PAD4 confirm=2.7
CC1=NN(c2ccc(Cl)cc2)C(=O)C1C(c1cccc(O)c1)c1c(C)[nH]n(-c2ccc(Cl)cc2)c1=O (stereo unspecified)	73.5*	66.5*	/	5.0	56.5*	PAD4 confirm=-3.5
O=S(=O)(c1ccccc1Br)N(Cc1cn(Cc2ccccc2)nn1)C1CC1	/	/	3.1	/	/
O=C1N/C(=C\c2ccc(O)cc2)C(=O)c2ccccc21	30.2*	75.1*	/	108.4*	79.3*	PAD4 confirm=-3.1
O=C1CCCC/C1=C\Nc1ccc(O)cc1	43.2*	42.3*	4.3	-4.7	5.9	PAD4 confirm=5.5
C=CCSc1nc2ccsc2c(=O)n1-c1ccccc1	-6.7	-3.6	-1.0	0.3	/
CC1CCN(c2ccc(/C=N/n3nnnc3N)cc2[N+](=O)[O-])CC1	-0.3	0.8	-21.8	0.3	/
CSCCCNc1nc(C)nc2c1nnn2Cc1ccccc1	/	/	-9.5	/	/
Cc1ccc(S(=O)(=O)/N=C2/C=C(Sc3ncn[nH]3)C(=O)c3ccccc32)cc1	39.1*	96.3*	/	106.6*	88.0*	PAD4 confirm=9.8
COc1cc2c(=O)n(CCC(=O)NCC3CCCO3)c(=O)n(CC(=O)Nc3ccc(C)c(C)c3)c2cc1OC (stereo unspecified)	1.8	5.6	-10.4	4.2	/
CCCCNS(=O)(=O)/C=C/c1ccc(OC)cc1CNC(=O)OC(C)(C)C	/	/	-7.7	/	/
CCC(=O)Nc1ccccc1C(=O)C(=O)Nc1ccccc1	19.9*	5.0	10.5	-0.7	/	PAD4 confirm=-0.5
CCOc1ccc2nc(NC(=O)CN3CCN(c4ccccn4)CC3)sc2c1	4.0	-3.9	-4.3	-2.0	/
O=[N+]([O-])c1ccc(Cl)c(/C=N/n2c(-c3ccncc3)n[nH]c2=S)c1	0.4	49.7*	14.1	-3.7	9.9
COc1c(OC2OC(C(=O)O)C(O)C(O)C2O)cc(O)c2c(=O)cc(-c3ccccc3)oc12 (stereo unspecified)	-0.3	11.7	6.7	0.9	/
Nc1cc2nsnc2cc1Br	77.7*	92.4*	92.0*	113.6*	90.6*	PAD4 confirm=53.0*
Cc1ccccc1CN1CCCCC(NC(=O)c2cc(-c3ccccc3)no2)C1=O (stereo unspecified)	/	/	-1.0	/	/
Nc1cnc(Br)cc1Br	4.3	0.4	-0.4	-3.5	/
COC(=O)[C@]12C[C@H](CC(=O)NCC3CCCCC3)C(=O)N(Cc3ccccc3)C1=C[C@H](COCc1ccccc1)O[C@@H]2C	/	/	-0.4	/	/
CCCCn1c(NS(=O)(=O)c2ccc(C)cc2)c(S(=O)(=O)c2ccccc2)c2nc3ccccc3nc21	36.0*	78.3*	58.0*	-3.5	70.7*	PAD4 confirm=-6.9
CC(=O)N(Cc1cc(=O)[nH]c2ccccc12)c1ccccc1	5.5	-2.4	11.9	2.3	/
C=Cc1c(C)c2cc3[nH]c(cc4nc(cc5nc(cc1[nH]2)C(C)=C5CCC(=O)O)C(CCC(=O)O)=C4C)c(C)c3C=C	24.0*	89.2*	12.8	3.8	82.0*	PAD4 confirm=2.7
O=C(NC1CCCCC1)C(c1ccccc1F)N(Cc1ccco1)C(=O)c1ccccn1 (stereo unspecified)	-3.8	37.8*	11.9	-0.5	7.0
SMILES	PAD4 inh	GSTO1 inh	TDP2 inh	Fh CTSL1 inh	GSTO1 inh conf	others
O=S(=O)(c1ccc2ccccc2c1)N(CC1CO1)c1ccccc1 (stereo unspecified)	3.2	69.7*	13.1	1.3	92.3*	GSTO1 ABPP inh=26.0
CCC(CC)NC(=O)O[C@H]1CC[C@@]23CCCN2C(=O)CCC[C@H]3C1	/	/	-12.0	/	/
OCCN(CCO)c1ccc(C(c2ccc(Cl)cc2)c2ccc(N(CCO)CCO)cc2Cl)c(Cl)c1	15.3*	0.1	-2.2	-4.7	/	PAD4 confirm=4.5
O=C1C=C(Nc2cccc3cccnc23)c2ccccc2C1=O	33.9*	77.0*	18.6	19.9*	58.0*	PAD4 confirm=54.4*
Cn1c(=O)c2cc(NCc3ccccc3)nnc2n(C)c1=O	30.5*	81.0*	75.5*	56.6*	15.5	PAD4 confirm=2.5
Cc1oc2c(cc(NS(=O)(=O)c3ccc(C(C)C)cc3)c3ccccc32)c1C(=O)O	-5.3	3.9	3.4	-4.5	/
Nc1cc2nc3ccccc3oc-2cc1=O	27.7*	68.4*	12.7	3.9	50.0*	PAD4 confirm=-1.3
Cc1nnc(N/N=C/c2cc(C)n(-c3ccc(F)cc3)c2C)n1N	29.0*	49.7*	62.1*	1.5	2.4	PAD4 confirm=-0.8
Cc1cc(N2CCN(C(=O)Oc3ccc(-c4ccccc4)cc3)CC2)c2ccccc2n1	/	/	0.7	/	/
CC1(C(=O)Nc2cccc(C(F)(F)F)c2)CO1 (stereo unspecified)	0.2	68.5*	/	0.4	84.9*	GSTO1 ABPP inh=19.0
Cc1ccc(-n2nc(C)c(C(=O)O)n2)c(C)c1	-1.5	1.2	-8.0	-5.5	/
Cn1nc([N+](=O)[O-])c(C(C#N)c2nc3ccccc3n2C)c(Cl)c1=O (stereo unspecified)	25.7*	62.6*	-3.5	-4.3	30.5	PAD4 confirm=16.8*
Cc1ccc(S(=O)(=O)N2CCN(CC(=O)N/N=C/c3ccc(C)o3)CC2)cc1	0.7	2.1	-5.8	-5.0	/
COc1ccc(-n2c(SCC(=O)Nc3ccc(Oc4ccccc4)cc3)nnc2-c2cccnc2)cc1	/	/	-8.8	/	/
CN(C)c1ccc(NC(=O)Oc2ccccc2)cc1	17.4*	39.5*	10.0	5.2	6.5	PAD4 confirm=-1.7
CN(C)c1ccc(NC2=C(Cl)C(=O)c3ccccc3C2=O)cc1	28.2*	93.5*	22.0	2.3	88.7*	PAD4 confirm=16.1*
O=C1C(Cl)=C(Nc2ccc3cn[nH]c3c2)C(=O)c2ccccc21	48.0*	82.8*	4.2	27.9*	90.0*	PAD4 confirm=15.3*
COc1ccc(S(=O)(=O)N(C(C)=O)c2ccc3oc(=O)sc3c2)cc1	21.6*	31.8	0.4	-2.2	/	PAD4 confirm=6.5
Cc1ccc(S(=O)(=O)N(CC2CO2)c2cc(Cl)ccc2Cl)cc1 (stereo unspecified)	-0.1	85.0*	-0.9	5.5	91.1*	GSTO1 ABPP inh=0.0
COC(=O)[C@@]12C[C@@H](CC(=O)NCCc3ccccc3OC)C(=O)N(CCc3ccc(OC)c(OC)c3)C1=CCC(C)(C)C2	/	/	-10.8	/	/
